Experimental data published in ChEMBL document CHEMBL4765333, “Novel NO-releasing scopoletin derivatives induce cell death via mitochondrial apoptosis pathway and cell cycle arrest” (Eur J Med Chem, 2020).
The source made the active and inactive calls. The rule behind the calls is not given here.

Experiments:
MDA-MB-231 [1] = assay: Induction of apoptosis in human MDA-MB-231 cells assessed as viable cells at 1 uM after 24 hrs by Annexin V/propidium iodide based flow cytometric analysis (reference value: 99%); assay type: functional; details: read-out: Activity
Outline: (§1)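 MDA-MB-231 cells (2×10^5/well) attached 24 h, then treated 24 h with 1, 1.5, 2 or 3 µM, DMSO as control. Cells harvested, PBS-washed, resuspended in binding buffer, stained with Annexin V and PI for 30 min at 37°C in the dark, and analysed by flow cytometry for quadrant percentages; three experiments.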

MDA-MB-231 [2] = assay: Antiproliferative activity in human MDA-MB-231 cells assessed as inhibition of cell viability at 1.5 to 3 uM pretreated with 10 uM necroptosis inhibitor, necrostatin-1 followed by addition of compound and measured after 48 hrs by MTT assay; assay type: functional, cell-based; details: dose 1.5-3 µM
Outline: (§2)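 MDA-MB-231 cells pretreated 1 h with necrostatin-1 (10 µM) or Z-VAD-FMK (20 µM), then exposed to compound at 1.5, 2 and 3 µM for another 48 h. Inhibition rates by MTT; inhibitors alone also tested 48 h for viability. Mean ± SD, n = 3.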

MDA-MB-231 [3] = assay: Induction of cell cycle arrest in human MDA-MB-231 cells assessed as accumulation at S phase at 1 uM measured after 24 hrs by propidium iodide staining based flow cytometric method (reference value: 36.25%); assay type: functional
MDA-MB-231 [4] = assay: Induction of apoptosis in human MDA-MB-231 cells assessed as increase in cleaved caspase-3 protein expression incubated for 8 hrs by Western blot analysis; assay type: functional, cell-based; details: dose 1.5-6 µM
Outline: (§3)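 MDA-MB-231 cells (8×10^5 per 60 mm dish) attached 24 h, then exposed 8 h to 1.5, 3 or 6 µM, DMSO as control. Lysates quantified by BCA; 30 µg protein run on 4–20% SDS-PAGE, transferred to PVDF, probed for Bcl-2, Bax, Bad, cleaved caspase-9, cleaved caspase-3 and PARP, with ECL detection. Densitometric relative levels; three experiments.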

MDA-MB-231 [5] = assay: Induction of apoptosis in human MDA-MB-231 cells assessed as increase in cleaved PARP protein expression incubated for 8 hrs by Western blot analysis; assay type: functional, cell-based; details: dose 1.5-6 µM; outline: as §3
MDA-MB-231 [6] = assay: Induction of mitochondrial membrane potential depolarization in human MDA-MB-231 cells assessed as proportion of cells with depolarized MMP at 2 uM incubated for 18 hrs by JC-1 staining based flow cytometry (reference value: 0.72%); assay type: functional
MDA-MB-231 [7] = assay: Induction of apoptosis in human MDA-MB-231 cells assessed as late apoptotic cells at 1.5 uM after 24 hrs by Annexin V/propidium iodide based flow cytometric analysis (reference value: 0.038%); assay type: functional; outline: as §1
[8] = Induction of intracellular reactive oxygen species generation in human MDA-MB-231 cells assessed as proportion of FL1-H positive cells at 2 uM measured after 24 hrs by DCFH-DA staining based flow cytometry analysis (reference value: 47.8%); assay type: functional, MDA-MB-23
MDA-MB-231 [9] = assay: Antiproliferative activity in human MDA-MB-231 cells assessed as inhibition of cell viability at 1.5 to 3 uM pretreated with 20 uM apoptosis inhibitor, Z-VAD-FMK followed by addition of compound and measured after 48 hrs by MTT assay; assay type: functional, cell-based; details: dose 1.5-3 µM; outline: as §2
MDA-MB-231 [10] = assay: Induction of reactive oxygen species production in human MDA-MB-231 cells at 2 uM preincubated with ROS scavenger, NAC for 2 hrs followed by incubation with compound for 24 hrs by DCFH-DA staining based flow cytometry analysis relative to control; assay type: functional
Outline: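 MDA-MB-231 seeded at 2×10^5 cells/well, grown 24 h, pretreated with NAC (2.5 mM) for 2 h, then given 2 µM compound for 24 h. Cells loaded with DCFH-DA 30 min at 37°C in the dark, washed in PBS, resuspended in serum-free medium and read by flow cytometry; three independent experiments.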

[11] = Anticancer activity against human MDA-MB-231 cells assessed as inhibition of cell proliferation measured after 48 hrs by MTT assay; assay type: functional, cell-based; details: MDA-MB-23, 48 h
Outline: (§4)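 Cells seeded at ~5,000/well, grown 24 h to partial monolayer, then exposed 48 h at 37°C, 5% CO2 to 0.5, 1, 2, 4, 10 and 20 µM (DMSO ≤0.1%). MTT final 0.5 mg/ml for 4 h, formazan dissolved in DMSO, A570. Survival expressed as % of untreated control; IC50 from dose-response curves; three independent experiments. MDA-MB-231, MCF-7, HepG2 in DMEM; A549 and LO-2 in RPMI-1640; 10% FBS.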

MDA-MB-231 [12] = assay: Induction of cell cycle arrest in human MDA-MB-231 cells assessed as accumulation at G2/M phase at 1.5 uM measured after 24 hrs by propidium iodide staining based flow cytometric method (reference value: 18.55%); assay type: functional
MDA-MB-231 [13] = assay: Induction of apoptosis in human MDA-MB-231 cells assessed as viable cells at 3 uM after 24 hrs by Annexin V/propidium iodide based flow cytometric analysis (reference value: 99%); assay type: functional; details: read-out: Activity; outline: as §1
MDA-MB-231 [14] = assay: Induction of apoptosis in human MDA-MB-231 cells assessed as early apoptotic cells at 1 uM after 24 hrs by Annexin V/propidium iodide based flow cytometric analysis (reference value: 0.94%); assay type: functional; outline: as §1
MDA-MB-231 [15] = assay: Induction of apoptosis in human MDA-MB-231 cells assessed as late apoptotic cells at 1 uM after 24 hrs by Annexin V/propidium iodide based flow cytometric analysis (reference value: 0.038%); assay type: functional; outline: as §1
[16] = Induction of intracellular reactive oxygen species generation in human MDA-MB-231 cells assessed as proportion of FL1-H negative cells at 1.5 uM measured after 24 hrs by DCFH-DA staining based flow cytometry analysis (reference value: 52.2%); assay type: functional, MDA-MB-23
A549 = assay: Anticancer activity against human A549 cells assessed as inhibition of cell proliferation measured after 48 hrs by MTT assay; assay type: functional, cell-based; details: A549, 48 h
Outline: as §4, with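 “experiments.” for “experiments. MDA-MB-231, MCF-7, HepG2 in DMEM; A549 and LO-2 in RPMI-1640; 10% FBS.”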

MDA-MB-231 [17] = assay: Induction of cell cycle arrest in human MDA-MB-231 cells assessed as accumulation at S phase at 2 uM measured after 24 hrs by propidium iodide staining based flow cytometric method (reference value: 36.25%); assay type: functional
[18] = Induction of intracellular reactive oxygen species generation in human MDA-MB-231 cells assessed as proportion of FL1-H positive cells at 1 uM measured after 24 hrs by DCFH-DA staining based flow cytometry analysis (reference value: 47.8%); assay type: functional, MDA-MB-23
HepG2 = assay: Anticancer activity against human HepG2 cells assessed as inhibition of cell proliferation measured after 48 hrs by MTT assay; assay type: functional, cell-based; details: HepG2, 48 h; outline: as §4
MDA-MB-231 [19] = assay: Induction of apoptosis in human MDA-MB-231 cells assessed as downregulation of Bcl-2 expression at 1.5 to 6 uM measured after 8 hrs by Western blot analysis; assay type: functional, cell-based; details: dose 1.5-6 µM; outline: as §3
MDA-MB-231 [20] = assay: Induction of cell cycle arrest in human MDA-MB-231 cells assessed as accumulation at G2/M phase at 1 uM measured after 24 hrs by propidium iodide staining based flow cytometric method (reference value: 18.55%); assay type: functional

- IC50 (A549): 4.18 µM
- IC50 (HepG2): 2810 nM
Structure (SMILES): COc1cc2cc(N)c(=O)oc2cc1OCCCOc1no[n+]([O-])c1S(=O)(=O)c1ccccc1
- viability at 1 µM (MDA-MB-231 [1]): 87.9%
- Activity (MDA-MB-231 [2]): inactive
- Activity (MDA-MB-231 [3]): 28.05%
- Activity (MDA-MB-231 [4]): Dose-dependent effect
- Activity (MDA-MB-231 [5]): Dose-dependent effect
- Activity (MDA-MB-231 [6]): 31.5%
- Activity (MDA-MB-231 [7]): 13.2%
- Activity [8]: 88.8%
- Activity (MDA-MB-231 [9]): inactive
- fold change (FC) (MDA-MB-231 [10]): 1.09
- IC50 [11]: 1230 nM
- Activity (MDA-MB-231 [12]): 30.11%
- viability at 3 µM (MDA-MB-231 [13]): 65.6%
- Activity (MDA-MB-231 [14]): 3.75%
- Activity (MDA-MB-231 [15]): 8.17%
- Activity [16]: 17.3%
- Activity (MDA-MB-231 [17]): 20.82%
- Activity [18]: 65%
- Activity (MDA-MB-231 [19]): Active
- Activity (MDA-MB-231 [20]): 24.58%
